Reference: ChEMBL document CHEMBL3526048, “In vitro metabolism of rivoglitazone, a novel peroxisome proliferator-activated receptor γ agonist, in rat, monkey, and human liver microsomes and freshly isolated hepatocytes” (Drug Metab Dispos, 2011)

Key:
[1] = Drug metabolism in human hepatocytes assessed as formation of (2S,3S,4S,5R,6R)-6-((1-carboxy-2-(4-((6-methoxy-1-methyl-1H-benzo[d]imidazol-2-yl)methoxy)phenyl)ethylthio)carbonylamino)-3,4,5-trihydroxytetrahydro-2H-pyran-2-carboxylic acid at 30 uM after 3 hrs by radio-HPLC/LC-MS/MS analysis in presence of UDPGA and UDPGA/SAM; format: ADME, cell-based, Hepatocyte
[2] = tested on: Liver microsome; assay: Drug metabolism in Sprague-Dawley rat liver microsomes assessed as formation of 3-(4-((6-methoxy-1-methyl-1H-benzo[d]imidazol-2-yl)methoxy)phenyl)-2-(methylthio)propanamide at 20 uM after 2 hrs by radio-HPLC/LC-MS/MS analysis in presence of NADPH-generating system/SAM; format: ADME
[3] = target: T1, UDP-glucuronosyltransferase 2B17 (Homo sapiens, UniProt O75795); assay: Activity of human UGT2B17 expressed in microsomes isolated from baculovirus infected insect cell assessed as enzyme-mediated 2-mercapto-3-(4-((6-methoxy-1-methyl-1H-benzo[d]imidazol-2-yl)methoxy)phenyl)propanoic acid formation at 20 uM after 4 hrs by radio-HPLC/LC-MS/MS analysis in presence of UDPGA; format: ADME
T1 sequence (O75795 whole entry): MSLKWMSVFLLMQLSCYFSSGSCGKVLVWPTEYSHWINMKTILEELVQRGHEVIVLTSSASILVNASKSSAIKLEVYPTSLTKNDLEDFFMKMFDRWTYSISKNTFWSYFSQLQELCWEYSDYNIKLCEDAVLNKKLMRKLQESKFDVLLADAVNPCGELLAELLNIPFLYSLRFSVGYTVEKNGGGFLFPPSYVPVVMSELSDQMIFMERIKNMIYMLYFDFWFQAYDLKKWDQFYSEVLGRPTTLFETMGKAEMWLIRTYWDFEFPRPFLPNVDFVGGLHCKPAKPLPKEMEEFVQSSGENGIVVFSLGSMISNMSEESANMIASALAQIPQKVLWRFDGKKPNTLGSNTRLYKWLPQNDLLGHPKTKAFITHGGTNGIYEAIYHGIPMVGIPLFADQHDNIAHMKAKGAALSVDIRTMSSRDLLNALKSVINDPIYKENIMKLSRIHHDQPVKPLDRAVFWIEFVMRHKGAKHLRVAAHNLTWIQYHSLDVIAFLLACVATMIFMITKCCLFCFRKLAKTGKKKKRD

[4] = Drug metabolism in human hepatocytes assessed as formation of (2S,3S,4S,5R,6R)-3,4,5-trihydroxy-6-(5-(4-((6-methoxy-1-methyl-1H-benzo[d]imidazol-2-yl)methoxy)benzyl)-2,4-dioxothiazolidin-3-yl)tetrahydro-2H-pyran-2-carboxylic acid at 30 uM after 3 hrs by radio-HPLC/LC-MS/MS analysis in presence of UDPGA and UDPGA/SAM; format: ADME, cell-based, Hepatocyte
[5] = target: T2, Cytochrome P450 2C8 (Homo sapiens, UniProt P10632); assay: Activity of human CYP2C8 expressed in microsomes isolated from baculovirus infected insect cell assessed as enzyme-mediated (2S,3S,4S,5R,6R)-6-((1-carboxy-2-(4-((6-methoxy-1-methyl-1H-benzo[d]imidazol-2-yl)methoxy)phenyl)ethylthio)carbonylamino)-3,4,5-trihydroxytetrahydro-2H-pyran-2-carboxylic acid formation at 20 uM after 2 hrs by radio-HPLC/LC-MS/MS analysis in presence of NADPH-generating system/SAM; format: ADME
T2 sequence (P10632 whole entry): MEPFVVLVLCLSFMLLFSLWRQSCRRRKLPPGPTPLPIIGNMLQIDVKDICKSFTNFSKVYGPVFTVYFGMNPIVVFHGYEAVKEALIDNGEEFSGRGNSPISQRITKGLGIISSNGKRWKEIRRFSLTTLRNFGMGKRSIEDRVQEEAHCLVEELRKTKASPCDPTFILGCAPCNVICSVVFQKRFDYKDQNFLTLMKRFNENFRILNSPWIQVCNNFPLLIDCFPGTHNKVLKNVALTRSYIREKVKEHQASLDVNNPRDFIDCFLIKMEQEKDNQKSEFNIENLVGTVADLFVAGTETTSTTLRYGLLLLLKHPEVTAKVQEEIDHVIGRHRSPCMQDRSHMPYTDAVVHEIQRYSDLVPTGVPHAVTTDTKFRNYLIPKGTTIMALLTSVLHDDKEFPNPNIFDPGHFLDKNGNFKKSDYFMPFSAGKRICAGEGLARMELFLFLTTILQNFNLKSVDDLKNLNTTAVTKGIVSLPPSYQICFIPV

[6] = target: Cytochrome P450 2C9 (Homo sapiens, UniProt P11712); assay: Activity of human CYP2C9 expressed in microsomes isolated from baculovirus infected insect cell assessed as enzyme-mediated 5-(4-((6-methoxy-1H-benzo[d]imidazol-2-yl)methoxy)benzyl)thiazolidine-2,4-dione formation at 20 uM after 2 hrs by radio-HPLC/LC-MS/MS analysis in presence of NADPH-generating system and NADPH-generating system/SAM; format: ADME
Cytochrome P450 2C9, sequence (P11712 whole entry): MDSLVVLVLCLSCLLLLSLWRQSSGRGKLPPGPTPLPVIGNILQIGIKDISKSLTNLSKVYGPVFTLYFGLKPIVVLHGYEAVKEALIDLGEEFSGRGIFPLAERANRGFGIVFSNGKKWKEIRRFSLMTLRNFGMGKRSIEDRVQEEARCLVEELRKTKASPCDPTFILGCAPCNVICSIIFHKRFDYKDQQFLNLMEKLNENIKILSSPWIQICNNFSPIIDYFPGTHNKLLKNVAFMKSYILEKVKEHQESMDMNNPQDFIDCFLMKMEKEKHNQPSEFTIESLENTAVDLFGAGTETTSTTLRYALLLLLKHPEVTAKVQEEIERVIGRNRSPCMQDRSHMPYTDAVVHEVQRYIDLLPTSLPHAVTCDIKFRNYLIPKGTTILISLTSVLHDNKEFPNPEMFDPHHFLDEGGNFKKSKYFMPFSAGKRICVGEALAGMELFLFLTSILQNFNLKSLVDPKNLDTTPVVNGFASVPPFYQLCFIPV

[7] = target: Cytochrome P450 2C19 (Homo sapiens, UniProt P33261); assay: Activity of human CYP2C19 expressed in microsomes isolated from baculovirus infected insect cell assessed as enzyme-mediated 2-mercapto-3-(4-((6-methoxy-1-methyl-1H-benzo[d]imidazol-2-yl)methoxy)phenyl)propanamide formation at 20 uM after 2 hrs by radio-HPLC/LC-MS/MS analysis in presence of NADPH-generating system and NADPH-generating system/SAM; format: ADME
Cytochrome P450 2C19, sequence (P33261 whole entry): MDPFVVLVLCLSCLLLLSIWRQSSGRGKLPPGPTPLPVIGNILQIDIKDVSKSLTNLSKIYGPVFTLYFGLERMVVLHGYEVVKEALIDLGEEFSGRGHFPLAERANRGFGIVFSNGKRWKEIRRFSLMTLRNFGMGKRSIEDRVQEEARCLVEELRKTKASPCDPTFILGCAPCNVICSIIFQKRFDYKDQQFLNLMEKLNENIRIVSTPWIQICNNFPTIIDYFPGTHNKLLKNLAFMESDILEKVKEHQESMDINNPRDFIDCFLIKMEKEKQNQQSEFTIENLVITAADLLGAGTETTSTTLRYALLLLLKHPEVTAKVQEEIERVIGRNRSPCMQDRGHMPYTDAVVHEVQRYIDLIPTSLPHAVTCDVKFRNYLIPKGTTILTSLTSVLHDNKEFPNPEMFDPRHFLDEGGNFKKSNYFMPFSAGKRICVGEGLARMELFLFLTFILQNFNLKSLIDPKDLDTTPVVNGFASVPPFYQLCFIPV
Summary of the method: (§1)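 Baculovirus/insect-cell microsomes expressing single human CYPs, 1 mg/ml protein, with 50 mM potassium phosphate (pH 7.4) or 100 mM Tris-HCl (pH 7.5). NADPH-generating system: 2 mM NADP⁺, 20 mM glucose 6-phosphate, 2 units/ml G6PDH, 10 mM MgCl₂. [¹⁴C]rivoglitazone at 20 μM, 2 h at 37°C with shaking. Control used insect-cell control supersomes. Stopped with acetonitrile; supernatant concentrated under nitrogen; metabolites analysed by radio-HPLC, LC-MS and LC-MS/MS.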

[8] = target: T3, Cytochrome P450 1A2 (Homo sapiens, UniProt P05177); assay: Activity of human CYP1A2 expressed in microsomes isolated from baculovirus infected insect cell assessed as enzyme-mediated 3-(4-((6-methoxy-1-methyl-1H-benzo[d]imidazol-2-yl)methoxy)phenyl)-2-(methylthio)propanoic acid formation at 20 uM after 2 hrs by radio-HPLC/LC-MS/MS analysis in presence of NADPH-generating system/SAM and UDPGA/SAM; format: ADME
T3 sequence (P05177 whole entry): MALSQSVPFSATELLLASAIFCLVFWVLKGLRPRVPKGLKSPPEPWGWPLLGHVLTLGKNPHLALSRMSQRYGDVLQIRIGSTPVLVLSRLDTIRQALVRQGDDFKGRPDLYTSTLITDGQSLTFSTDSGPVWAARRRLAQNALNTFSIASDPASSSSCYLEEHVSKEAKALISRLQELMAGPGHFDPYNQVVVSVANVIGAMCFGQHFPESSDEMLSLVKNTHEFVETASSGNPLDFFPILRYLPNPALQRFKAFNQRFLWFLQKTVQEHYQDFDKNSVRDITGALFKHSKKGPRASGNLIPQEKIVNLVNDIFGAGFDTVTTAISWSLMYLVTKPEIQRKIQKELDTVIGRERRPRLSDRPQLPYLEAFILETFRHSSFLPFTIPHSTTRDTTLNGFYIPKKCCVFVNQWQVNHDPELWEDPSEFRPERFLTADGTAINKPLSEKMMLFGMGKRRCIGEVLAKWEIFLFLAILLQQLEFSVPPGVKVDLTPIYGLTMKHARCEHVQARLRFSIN

[9] = target: T3, Cytochrome P450 1A2; assay: Activity of human CYP1A2 expressed in microsomes isolated from baculovirus infected insect cell assessed as enzyme-mediated 3-(4-((6-methoxy-1-methyl-1H-benzo[d]imidazol-2-yl)methoxy)phenyl)-2-(methylsulfonyl)propanamide formation at 20 uM after 2 hrs by radio-HPLC/LC-MS/MS analysis in presence of NADPH-generating system/SAM; format: ADME
[10] = Drug metabolism in cynomolgus monkey liver microsomes assessed as formation of 5-hydroxy-5-(4-((6-methoxy-1-methyl-1H-benzo[d]imidazol-2-yl)methoxy)benzyl)thiazolidine-2,4-dione at 20 uM after 2 hrs by radio-HPLC/LC-MS/MS analysis in presence of NADPH-generating system and NADPH-generating system/SAM; format: ADME, Macaca fascicularis
[11] = target: T3, Cytochrome P450 1A2; assay: Activity of human CYP1A2 expressed in microsomes isolated from baculovirus infected insect cell assessed as enzyme-mediated 5-(4-((6-hydroxy-1-methyl-1H-benzo[d]imidazol-2-yl)methoxy)benzyl)thiazolidine-2,4-dione formation at 20 uM after 2 hrs by radio-HPLC/LC-MS/MS analysis in presence of NADPH-generating system and NADPH-generating system/SAM; format: ADME; summary of the method: as §1

COc1ccc2nc(COc3ccc(C[14CH]4SC(=O)NC4=O)cc3)n(C)c2c1.Cl (racemic)
Drug metabolism [1]: metabolite_detected
Drug metabolism [2]: metabolite_detected
Drug metabolism [3]: metabolite_not_detected
Drug metabolism [4]: metabolite_detected
Drug metabolism [5]: metabolite_not_detected
Drug metabolism [6]: metabolite_detected
Drug metabolism [7]: metabolite_detected
Drug metabolism [8]: metabolite_not_detected
Drug metabolism [9]: metabolite_not_detected
Drug metabolism [10]: metabolite_detected
Drug metabolism [11]: metabolite_detected
